pIC50, pKi: −log10 of the molar value. In brackets after ≈: the same amount, converted by molar mass. Activity calls are given as the source filed them. No cut-off for these calls is given here.
Experiments:
N-acetyltransferase Eis [1] = target: T1, N-acetyltransferase Eis (Mycobacterium tuberculosis (strain ATCC 25618 / H37Rv), UniProt P9WFK7); experiment: Inhibition of Mycobacterium tuberculosis Eis assessed as Eis-mediated kanamycin acetylation preincubated for 10 mins followed by substrate addition and measured for 2 to 5 mins using acetyl-CoA as substrate in presence of kanamycin by UV-Vis spectroscopy analysis
T1 sequence (P9WFK7 whole entry): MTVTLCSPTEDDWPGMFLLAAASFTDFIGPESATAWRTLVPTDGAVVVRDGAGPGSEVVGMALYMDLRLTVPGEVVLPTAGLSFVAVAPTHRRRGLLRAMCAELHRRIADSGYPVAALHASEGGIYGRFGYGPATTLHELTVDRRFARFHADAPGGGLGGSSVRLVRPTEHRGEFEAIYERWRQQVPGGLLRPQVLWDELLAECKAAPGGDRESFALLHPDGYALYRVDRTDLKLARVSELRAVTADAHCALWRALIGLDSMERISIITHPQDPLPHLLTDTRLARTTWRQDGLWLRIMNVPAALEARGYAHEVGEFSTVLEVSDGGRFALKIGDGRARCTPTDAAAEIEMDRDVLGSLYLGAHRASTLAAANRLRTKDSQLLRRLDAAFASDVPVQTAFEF
In short: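 Recombinant Eis (1 µM) mixed with KAN (400 µM) in 50 mM Tris-HCl pH 8.0 and preincubated 10 min with 5-fold serially diluted inhibitor (10% DMSO in buffer). Reaction started with AcCoA and DTNB (2 mM each, as added). Absorbance read every 30 s for 20 min. Initial rates (first 2-5 min) fitted to Hill plot for IC50. At least triplicate.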

[2] = test system: Mycolicibacterium smegmatis; experiment: Antibacterial activity against Mycobacterium smegmatis mc2 155 assessed as inhibition of bacterial growth incubated upto 3 weeks hrs by resazurin dye based double-dilution method; type: functional; details: mc2 155, 504 h
In short: (§1)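 Double-dilution broth MIC. Media: M. smegmatis, Mueller-Hinton; M. abscessus, 7H9 + 0.05% Tween80 + 0.4% glycerol; mc²6230, 7H9 + 0.05% tyloxapol, 0.5% glycerol, 10% OADC, 0.2% casamino acids, 24 µg/mL pantothenate; other mycobacteria, 7H9 + 0.05% Tween80, 0.4% glycerol, 10% ADC. Inoculum from agar set to 0.5 McFarland, then diluted 1:100.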

[3] = test system: Mycobacteroides abscessus; experiment: Antibacterial activity against Mycobacterium abscessus ATCC 19977 assessed as inhibition of bacterial growth incubated upto 3 weeks hrs by resazurin dye based double-dilution method; type: functional; details: ATCC 19977, 504 h; in short: as §1
[4] = test system: Mycobacterium intracellulare; experiment: Antibacterial activity against Mycobacterium intracellulare ATCC 13950 assessed as inhibition of bacterial growth incubated upto 3 weeks hrs by resazurin dye based double-dilution method; type: functional; details: ATCC 13950, 504 h; in short: as §1
Mycobacterium avium [5] = experiment: Antibacterial activity against Mycobacterium avium ATCC 25921 assessed as inhibition of bacterial growth incubated upto 3 weeks hrs by resazurin dye based double-dilution method; type: functional; details: ATCC 25921, 504 h; in short: as §1
[6] = test system: Mycobacterium tuberculosis; experiment: Antibacterial activity against Mycobacterium tuberculosis H37Ra ATCC NRS22 assessed as inhibition of bacterial growth incubated upto 3 weeks hrs by resazurin dye based double-dilution method; type: functional; details: H37Ra ATCC NRS22, 504 h; in short: as §1
[7] = test system: Mycolicibacterium smegmatis; experiment: Synergistic antibacterial activity against Mycobacterium smegmatis mc2 155 assessed as fold reduction in MIC value at 8 ug/ml in presence of spectinomycin by checkerboard assay; type: functional; details: dose 8 µg/ml
[8] = test system: Mycolicibacterium smegmatis; experiment: Synergistic antibacterial activity against Mycobacterium smegmatis mc2 155 assessed as fold reduction in MIC value at 8 ug/ml in presence of clarithromycin by checkerboard assay; type: functional; details: dose 8 µg/ml
[9] = Metabolic stability in human liver microsomes at 2 to 4 uM incubated for 30 mins by LC-MS/MS analysis; type: ADME, Microsome; details: dose 2-4 µM, read-out: Stability
[10] = Metabolic stability in mouse liver microsomes at 2 to 4 uM incubated for 30 mins by LC-MS/MS analysis; type: ADME, Microsome; details: dose 2-4 µM, read-out: Stability
[11] = test system: Mycobacterium tuberculosis; experiment: Potentiation of kanamycin-induced antibacterial activity against Mycobacterium tuberculosis H37Rv assessed as kanamycin MIC incubated for 1 day followed by kanamycin addition for 6 days and by Alamar blue assay; type: functional; details: 168 h, time 7 day
In short: (§2)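 Mtb in 7H9 + 10% ADC, 0.05% Tween 80, 0.4% glycerol at 37 °C. Inoculum adjusted to OD600 0.2, diluted 1:25. Cells preincubated 24 h at 37 °C with compound (100 µL of 200 µM solution). KAN then added: H37Rv at 2.5 and 1.25 µg/mL; K204 at 10, 5, 2.5, 1.25 µg/mL. Incubated 6 days, AlamarBlue added, colour read at 24 and 48 h. MIC = lowest KAN with no colour change. At least twice in duplicate.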

[12] = test system: Mycobacterium tuberculosis; experiment: Potentiation of kanamycin-induced antibacterial activity against Mycobacterium tuberculosis K204 assessed as kanamycin MIC incubated for 1 day followed by kanamycin addition for 6 days and by Alamar blue assay; type: functional; details: K204, 168 h, time 7 day; in short: as §2
[13] = test system: Mycolicibacterium smegmatis; experiment: Synergistic antibacterial activity against Mycobacterium smegmatis mc2 155 assessed as fold reduction in MIC value at 8 ug/ml in presence of clofazimine by checkerboard assay; type: functional, organism-based; details: dose 8.0 µg/ml
[14] = test system: Mycobacteroides abscessus; experiment: Synergistic antibacterial activity against Mycobacterium abscessus ATCC 19977 assessed as reduction in bacterial growth presence of spectinomycin by checkerboard assay; type: functional, organism-based
In short: (§3)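 Checkerboard in 96-well plates. Antibiotic two-fold serially diluted along columns, haloperidol derivative two-fold along rows. Bacteria prepared as for the MIC determination. MICs alone and in combination used to calculate FICI. At least duplicate independent trials.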

[15] = test system: Mycobacteroides abscessus; experiment: Synergistic antibacterial activity against Mycobacterium abscessus ATCC 19977 in presence of clofazimine by checkerboard assay; type: functional, organism-based; in short: as §3
[16] = test system: Mycobacterium intracellulare; experiment: Antibacterial activity against Mycobacterium intracellulare ATCC 13950 in presence of spectinomycin by checkerboard assay; type: functional, organism-based; in short: as §3
[17] = test system: Mycobacterium intracellulare; experiment: Antibacterial activity against Mycobacterium intracellulare ATCC 13950 in presence of clarithromycin by checkerboard assay; type: functional, organism-based; in short: as §3
[18] = test system: Mycobacterium intracellulare; experiment: Antibacterial activity against Mycobacterium intracellulare ATCC 13950 in presence of clofazimine by checkerboard assay; type: functional, organism-based; in short: as §3
Mycobacterium avium [19] = experiment: Antibacterial activity against Mycobacterium avium ATCC 25921 in presence of spectinomycin by checkerboard assay; type: functional, organism-based; in short: as §3
Mycobacterium avium [20] = experiment: Antibacterial activity against Mycobacterium avium ATCC 25921 in presence of clarithromycin by checkerboard assay; type: functional, organism-based; in short: as §3
Mycobacterium avium [21] = experiment: Antibacterial activity against Mycobacterium avium ATCC 25921 in presence of clofazimine by checkerboard assay; type: functional, organism-based; in short: as §3
[22] = test system: Mycobacterium tuberculosis; experiment: Synergistic antibacterial activity against Mycobacterium tuberculosis H37Ra ATCC NRS22 in presence of spectinomycin by checkerboard assay; type: functional, organism-based; in short: as §3
N-acetyltransferase Eis [23] = target: T1, N-acetyltransferase Eis; experiment: Competitive inhibition of Mycobacterium tuberculosis Eis assessed as reduction in Eis-mediated kanamycin acetylation preincubated for 10 mins followed by substrate addition and measured for 2 to 5 mins using acetyl-CoA as substrate in presence of kanamycin by Lineweaver-Burk plot analysis
In short: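 Same DTNB-coupled Eis acetylation assay used for IC50, run as Michaelis-Menten kinetics with inhibitor at 0-1 μM. Vmax and Km from these fits used to determine mode of inhibition. Quadruplicate.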

Structure (SMILES)	pIC50 (N-acetyltransferase Eis [1])	MIC [2] [µM]	MIC [3] [µM]	MIC [4] [µM]	MIC (Mycobacterium avium [5]) [µM]	MIC [6] [µM]	MIC [11] [µg/mL]	MIC [12] [µg/mL]	also measured
CC(C)(C)c1ccc(C(=O)CCCN2CCC(O)(c3ccc(F)cc3)CC2)cc1	3.70	62.5 (≈ 24.8 µg/mL)	> 62.5	31.3 (≈ 12.4 µg/mL)	31.3 (≈ 12.4 µg/mL)	15.6 (≈ 6.2 µg/mL)			fold change (FC) [7]: 16; fold change (FC) [8]: 4; remaining at 0.5 h [9]: 50%; remaining at 0.5 h [10]: 48%
O=C(CCCN1CCC(O)(c2ccc(Cl)cc2)CC1)c1ccccc1	5.28	> 62.5	> 62.5	> 62.5	62.5 (≈ 22.4 µg/mL)	62.5 (≈ 22.4 µg/mL)	≤ 1.25	> 10	
COc1ccc(C(=O)CCCN2CCC(O)(c3ccc(Br)cc3)CC2)cc1	5.25	> 62.5	> 62.5	> 62.5	62.5 (≈ 27 µg/mL)	31.3 (≈ 13.5 µg/mL)	≤ 1.25	> 10	
O=C(CCCN1CCC(O)(c2ccc(Br)cc2)CC1)c1ccc(Cl)cc1	5.96	31.3 (≈ 13.7 µg/mL)	> 62.5	62.5 (≈ 27.3 µg/mL)	> 62.5	7.8 (≈ 3.41 µg/mL)	≤ 1.25	10	fold change (FC) [7]: 16; fold change (FC) [8]: 4; Activity [13]: Active; Activity [14]: Active; Activity [15]: Active; Activity [16]: Active; Activity [17]: Active; Activity [18]: Active; Activity (Mycobacterium avium [19]): Active; Activity (Mycobacterium avium [20]): Active; Activity (Mycobacterium avium [21]): Active; Activity [22]: Active; remaining at 0.5 h [9]: 36%; remaining at 0.5 h [10]: 83%
COc1ccc(C(=O)CCCN2CCC(O)(c3ccc(F)cc3)CC2)cc1	4.38	> 62.5	> 62.5	> 62.5	> 62.5	> 62.5	≤ 1.25	> 10	
O=C(CCCN1CCC(O)(c2ccc(Br)cc2)CC1)c1ccc(F)cc1 [BROMPERIDOL]	6.28	> 62.5	> 62.5	62.5 (≈ 26.3 µg/mL)	62.5 (≈ 26.3 µg/mL)	> 62.5	≤ 1.25	5	pKi (N-acetyltransferase Eis [23]): 6.62; fold change (FC) [7]: 16; fold change (FC) [8]: 4
O=C(CCCN1CCC(O)(c2ccc(F)cc2)CC1)c1ccc(Br)cc1	5.18	> 62.5	> 62.5	62.5 (≈ 26.3 µg/mL)	62.5 (≈ 26.3 µg/mL)	31.3 (≈ 13.2 µg/mL)	≤ 1.25	10	
O=C(CCCN1CCC(O)(c2ccc(Br)cc2)CC1)c1ccc(Br)cc1	< 3.70	31.3 (≈ 15.1 µg/mL)	> 62.5	> 62.5	> 62.5	7.8 (≈ 3.75 µg/mL)	≤ 1.25	> 10	
O=C(CCCN1CCC(O)(c2ccc(F)cc2)CC1)c1ccccc1	5.51	> 62.5	> 62.5	> 62.5	> 62.5	> 62.5	≤ 1.25	10	
O=C(CCCN1CCC(O)(c2ccc(Br)cc2)CC1)c1ccccc1	5.66	> 62.5	> 62.5	> 62.5	> 62.5	62.5 (≈ 25.1 µg/mL)	≤ 1.25	10	
O=C(CCCN1CC=C(c2ccc(Cl)cc2)CC1)c1ccc(F)cc1	6.25	> 62.5	> 62.5	15.6 (≈ 5.58 µg/mL)	31.3 (≈ 11.2 µg/mL)	7.8 (≈ 2.79 µg/mL)			remaining at 0.5 h [9]: 30%; remaining at 0.5 h [10]: 90%
CC1CC(C)CN(CCCC(=O)c2ccc(C(C)(C)C)cc2)C1 (stereo not given)	3.70	62.5 (≈ 19.7 µg/mL)	62.5 (≈ 19.7 µg/mL)	62.5 (≈ 19.7 µg/mL)	62.5 (≈ 19.7 µg/mL)	31.3 (≈ 9.88 µg/mL)			
Fc1ccc(OCCCN2CCC(c3ccccc3)CC2)cc1	4.85	> 62.5	62.5 (≈ 19.6 µg/mL)	62.5 (≈ 19.6 µg/mL)	> 62.5	31.3 (≈ 9.81 µg/mL)			
O=C(CN1CCC(O)(c2ccc(Cl)cc2)CC1)c1ccc(F)cc1	4.00	> 62.5	> 62.5	> 62.5	> 62.5	> 62.5			

From ChEMBL document CHEMBL5107950, “Structure-based design of haloperidol analogues as inhibitors of acetyltransferase Eis from Mycobacterium tuberculosis to overcome kanamycin resistance” (RSC Med Chem, 2021)
